Experiments:
[1] = molecular target: Sigma non-opioid intracellular receptor 1 (Mus musculus, UniProt O55242); assay: In vitro binding affinity for the mouse sigma opioid receptor
[2] = molecular target: Serotonin 2 (5-HT2) receptor (Mus musculus, UniProt Q02152+P34968+P35363); assay: In vitro binding affinity for serotonin 5-hydroxytryptamine (5-HT) 2 receptors; type: protein assay
D(2) dopamine receptor = D(2) dopamine receptor (Mus musculus, UniProt P61168); assay: In vitro binding affinity towards dopamine receptor D2
D(2) dopamine receptor, sequence (P61168 whole entry): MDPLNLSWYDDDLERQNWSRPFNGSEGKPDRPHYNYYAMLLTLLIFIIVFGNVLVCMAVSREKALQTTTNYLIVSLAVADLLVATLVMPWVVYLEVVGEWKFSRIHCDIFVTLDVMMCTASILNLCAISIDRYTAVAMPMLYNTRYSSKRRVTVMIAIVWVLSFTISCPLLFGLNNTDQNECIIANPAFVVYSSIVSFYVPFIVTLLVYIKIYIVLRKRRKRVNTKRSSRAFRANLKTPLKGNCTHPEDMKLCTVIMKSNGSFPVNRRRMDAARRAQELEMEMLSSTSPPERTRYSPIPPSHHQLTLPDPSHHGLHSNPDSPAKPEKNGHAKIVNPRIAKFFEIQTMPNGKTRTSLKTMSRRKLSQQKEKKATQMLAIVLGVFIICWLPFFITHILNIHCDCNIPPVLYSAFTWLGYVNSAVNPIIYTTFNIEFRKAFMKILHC

Mus musculus [3] = species on record: Mus musculus; assay: Potency was tested using Anti mescaline test(Intra peritoneal); type: functional
How it was run: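 Mouse mescaline-antagonism test with the test compound given intraperitoneally. Read-out is the ED50 in mg/kg ip.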

Mus musculus [4] = species on record: Mus musculus; assay: Oral potency tested by using anti-mescaline test; type: functional
How it was run: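 Mice; mescaline was given to evoke hallucinogen-type behaviour, and the test compound was dosed orally to antagonise it. Potency is the ED50 in mg/kg po. Some ED50s are the average of three measurements.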

Rattus norvegicus = species on record: Rattus norvegicus; assay: Oral potency tested using 5HTP induced head twitch test; type: functional
[5] = Oral potency by using Anti aggression test; type: functional
How it was run: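 Mice were held in prolonged isolation, then exposed to intruders. The aggressive response was scored after oral dosing of the test compound. Potency is the ED50 in mg/kg po.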

Mus musculus [6] = species on record: Mus musculus; assay: Oral potency tested using apomorphine induced climbing test; type: functional
Mus musculus [7] = species on record: Mus musculus; assay: Oral potency by using Anti aggression test

Sigma non-opioid intracellular receptor 1, sequence (O55242 whole entry): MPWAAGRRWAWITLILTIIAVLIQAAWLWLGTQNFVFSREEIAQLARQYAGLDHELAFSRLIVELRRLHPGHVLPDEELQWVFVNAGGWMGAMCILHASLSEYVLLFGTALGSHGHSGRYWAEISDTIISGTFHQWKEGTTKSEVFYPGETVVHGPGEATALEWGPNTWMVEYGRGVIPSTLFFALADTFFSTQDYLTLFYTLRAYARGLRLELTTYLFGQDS

Compound	Ki [1]	Ki [2]	IC50 (D(2) dopamine receptor)	ED50 (Mus musculus [3])	ED50 (Mus musculus [4])	ED50 (Rattus norvegicus)	ED50 [5]	ED50 (Mus musculus [6])	ED50 (Mus musculus [7])
Cl.c1ccc(CN2CCC(COc3ccc4ccccc4n3)CC2)cc1	5.6 nM	311 nM	6300 nM	< 10 mg/kg					
CN(C)c1cccc(OCC2CCN(CC3CC3)CC2)c1.O	5 nM	1158 nM	7330 nM	< 10 mg/kg					
O=C(CC1CCN(Cc2ccc(F)cc2)CC1)c1ccc(F)cc1	3 nM	26 nM	608 nM		4.5 mg/kg	< 10 mg/kg	4.5 mg/kg	< 10 mg/kg	
O.O=[N+]([O-])c1ccc(OCC2CCN(CC3CC3)CC2)cc1	13 nM	215 nM	> 10000 nM		0.85 mg/kg	> 10 mg/kg	1.4 mg/kg	> 30 mg/kg	
Cl.O.OC(Cc1ccc(F)cc1)C1CCN(Cc2ccccc2)CC1 (stereo not drawn)	3 nM	360 nM	789 nM		5 mg/kg		> 30 mg/kg	> 30 mg/kg	
Cl.c1ccc(CCCCOCC2CCN(Cc3ccccc3)CC2)cc1	2 nM	224 nM	4340 nM	> 10 mg/kg					
CCCCCN1CCC(COCc2ccc(F)cc2)CC1.Cl	9 nM		1320 nM	< 10 mg/kg					
Cl.OC(CC1CCN(Cc2ccccc2)CC1)c1ccc(F)cc1 (stereo not drawn)	8 nM	323 nM	5660 nM		5 mg/kg	6.8 mg/kg	32 mg/kg	> 30 mg/kg	
O.c1ccc2cc(OCC3CCN(CC4CC4)CC3)ccc2c1	5 nM	> 100 nM	2960 nM	> 10 mg/kg					
Cl.O.O=C(CC1CCN(CC2CC2)CC1)c1ccc(C(F)(F)F)cc1	45 nM	278 nM	> 10000 nM		6.6 mg/kg			> 30 mg/kg	> 30 mg/kg
N#Cc1ccc(OCC2CCN(CC3CC3)CC2)cc1	10 nM	2818 nM	> 10000 nM		1.7 mg/kg	29 mg/kg	2.6 mg/kg		
C[C@@H]1CN(CCCn2c3ccccc3c3ccccc32)C[C@H](C)N1 [RIMCAZOLE]	820 nM	2842 nM			22 mg/kg			> 90 mg/kg	48 mg/kg
Br.O=C(CC1CCN(CC2CC2)CC1)c1ccc(-c2ccccc2)cc1	51 nM	547 nM	1720 nM		4.7 mg/kg	10 mg/kg		> 30 mg/kg	8.4 mg/kg
Cl.Clc1ccc(OCC2CCN(CC3CC3)CC2)cc1	4 nM	40 nM	> 10000 nM		4.4 mg/kg	27 mg/kg	26 mg/kg	> 30 mg/kg	
O.O=C(Cc1ccc(F)cc1)C1CCN(Cc2ccncc2)CC1.O=C(O)/C=C\C(=O)O	7 nM	1705 nM	> 10000 nM		10 mg/kg	28 mg/kg	38 mg/kg		
Br.COc1ccc(C(=O)CC2CCN(CC3CC3)CC2)cc1	55 nM	1883 nM	1800 nM	> 10 mg/kg					
Cl.c1ccc(CCCCCOCC2CCN(Cc3ccccc3)CC2)cc1	26 nM	186 nM	1850 nM	> 10 mg/kg					
Cl.Fc1ccc(OCC2CCN(CCc3ccc(Cl)cc3)CC2)cc1	5 nM	26 nM	368 nM		1.7 mg/kg	> 10 mg/kg	10 mg/kg		
CC(C)(C)c1ccc(COCCC2CCN(Cc3ccccc3)CC2)cc1.Cl	4.5 nM	939 nM	6750 nM	> 10 mg/kg					
Fc1ccc(COCC2CCN(Cc3ccncc3)CC2)cc1.O=C(O)/C=C/C(=O)O	2 nM		> 10000 nM	< 10 mg/kg					
OC(CCCN1CCN(c2ncc(F)cn2)CC1)c1ccc(F)cc1 (stereo not drawn) [BMY-14802]	174 nM	410 nM	2430 nM		6 mg/kg	2.3 mg/kg		> 90 mg/kg	45 mg/kg
Fc1ccc(OCC2CCN(CC3CC3)CC2)cc1	2 nM	9 nM	381 nM		2.9 mg/kg	10 mg/kg	12 mg/kg	> 30 mg/kg	
Cl.c1ccc(COCC2CCN(Cc3ccccc3)CC2)cc1	4 nM	> 1000 nM	> 10000 nM	> 10 mg/kg					
Cl.Fc1ccc(COCC2CCN(Cc3ccc(Cl)cc3)CC2)cc1	2 nM	281 nM		< 10 mg/kg					
O.O=C(CC1CCN(Cc2ccccc2)CC1)c1ccc(C(F)(F)F)cc1	10 nM	> 1000 nM	4670 nM		> 10 mg/kg				
Cl.Fc1ccc(COCC2CCN(Cc3ccc(-c4ccccc4)cc3)CC2)cc1	14 nM	> 1000 nM	818 nM	> 10 mg/kg					
